Measurements: ChEMBL document CHEMBL1212790, “Triclosan resistance of Pseudomonas aeruginosa PAO1 is due to FabV, a triclosan-resistant enoyl-acyl carrier protein reductase” (2010)
In brackets after ≈: the same amount, converted by molar mass. Activity calls are given as the source filed them. The rule behind the calls is not given here.

How the values were obtained:
Pseudomonas aeruginosa [1] = experiment: Activity of Pseudomonas aeruginosa PA0170 fabV in presence of 100 uM NADH
Outline: (§1)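 Cell extracts (2 μg) of the P. aeruginosa deletion strains (PAO170 ΔfabV, PAO272 ΔfabI) were assayed for NADH-dependent enoyl-ACP reductase activity in 70 μl of 0.1 M sodium phosphate pH 7.5 with 0.1 mM NADH. Reactions were started with 100 μM trans-2-decenoyl-ACP and run with or without 15 μg/ml triclosan. Values are means plus standard deviations of three experiments.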

Pseudomonas aeruginosa [2] = experiment: Antibacterial activity against Pseudomonas aeruginosa PA0170 lacking fabV gene assessed as microbial growth inhibition
Escherichia coli [3] = experiment: Antibacterial activity against Escherichia coli W3110 containing pZL17 expressing Pseudomonas aeruginosa fabI gene assessed as microbial growth inhibition; assay type: functional
Outline: (§2)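 Triclosan MIC on LB agar plates carrying serial dilutions of triclosan; cells plated and plates incubated at 37°C. MIC taken as the triclosan concentration of the first plate without growth. E. coli hosts (W3110, MG1655) carried pBluescript SK(+)-derived plasmids encoding fabV or fabI, or the empty vector.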

Pseudomonas aeruginosa [4] = experiment: Antibacterial activity against Pseudomonas aeruginosa PA01 assessed as microbial growth inhibition; assay type: functional
Pseudomonas aeruginosa [5] = experiment: Inhibition of Pseudomonas aeruginosa PA0170 fabV assessed as reduction of [1-14C]acetate incorporation into phospholipids
Escherichia coli [6] = experiment: Antibacterial activity against Escherichia coli MG1655 containing pZL19 expressing Escherichia coli fabI gene assessed as microbial growth inhibition; assay type: functional; outline: as §2
Pseudomonas aeruginosa [7] = experiment: Inhibition of wild type Pseudomonas aeruginosa ENR at 15 ug/ml
Outline: (§3)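 Cell-extract ENR assay (70 μl) in 0.1 M sodium phosphate pH 7.5 with 0.1 mM NADH and 2 μg of cell extract. Started with 100 μM trans-2-decenoyl-ACP, with or without 15 μg/ml triclosan. NADH-dependent activity followed as the drop in A340. Means plus standard deviations of three experiments.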

Escherichia coli [8] = experiment: Antibacterial activity against Escherichia coli MG1655 containing empty vector pBluescript assessed as microbial growth inhibition; assay type: functional; outline: as §2
[9] = biological target: T1, Enoyl-[acyl-carrier-protein] reductase [NADH] FabI (Pseudomonas aeruginosa) (UniProt Q9ZFE4); experiment: Inhibition of Pseudomonas aeruginosa PAO272 fabI assessed as reduction of [1-14C]acetate incorporation into phospholipids
T1 sequence (whole entry): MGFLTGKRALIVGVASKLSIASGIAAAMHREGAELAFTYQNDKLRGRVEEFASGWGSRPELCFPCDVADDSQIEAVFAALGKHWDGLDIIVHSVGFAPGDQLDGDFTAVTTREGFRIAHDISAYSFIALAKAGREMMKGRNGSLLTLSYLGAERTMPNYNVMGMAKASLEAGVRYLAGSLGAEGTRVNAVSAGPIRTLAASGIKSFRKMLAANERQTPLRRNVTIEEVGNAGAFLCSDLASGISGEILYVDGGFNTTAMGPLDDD

Escherichia coli [10] = experiment: Antibacterial activity against Escherichia coli MG1655 pZL16 expressing Pseudomonas aeruginosa fabV gene assessed as microbial growth inhibition; assay type: functional; outline: as §2
Escherichia coli [11] = experiment: Antibacterial activity against Escherichia coli MG1655 pZL17 expressing Pseudomonas aeruginosa fabI gene assessed as microbial growth inhibition; assay type: functional; outline: as §2
Escherichia coli [12] = experiment: Antibacterial activity against Escherichia coli W3110 containing pZL19 expressing sEscherichia coli fabI gene assessed as microbial growth inhibition; assay type: functional; outline: as §2
Escherichia coli [13] = experiment: Antibacterial activity against Escherichia coli W3110 containing empty vector pBluescript at 37 deg C; assay type: functional; outline: as §2
Pseudomonas aeruginosa [14] = experiment: Inhibition of Pseudomonas aeruginosa fabV activity assessed as conversion of […] at 1000 ug/ml in presence of 2.5 M urea
Outline: (§4)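 3-Hydroxydecanoyl-ACP dehydrated to trans-2-decenoyl-ACP with E. coli FabZ, then split into tubes holding dried triclosan (added from an ethanol stock and dried down). Purified His-tagged PaFabV or PaFabI added; reduction in 0.1 M sodium phosphate pH 7.0 with NADH, 1 h. Products resolved by conformationally sensitive PAGE with 2.5 M urea and Coomassie staining.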

[15] = biological target: T1, Enoyl-[acyl-carrier-protein] reductase [NADH] FabI (Pseudomonas aeruginosa); experiment: Inhibition of Pseudomonas aeruginosa PAO272 fabI assessed as reduction of Enoyl-[acyl-carrier-protein] reductase activity at 15 ug/ml; outline: as §3
Pseudomonas aeruginosa [16] = experiment: Antibacterial activity against Pseudomonas aeruginosa PA0272 lacking fabI assessed as microbial growth inhibition
Pseudomonas aeruginosa [17] = experiment: Inhibition of Pseudomonas aeruginosa PA0170 fabV assessed as reduction of Enoyl-[acyl-carrier-protein] reductase activity at 15 ug/ml; outline: as §3
Escherichia coli [18] = experiment: Antibacterial activity against Escherichia coli W3110 containing pZL16 expressing sPseudomonas aeruginosa fabV gene assessed as microbial growth inhibition; assay type: functional; outline: as §2
[19] = biological target: T1, Enoyl-[acyl-carrier-protein] reductase [NADH] FabI (Pseudomonas aeruginosa); experiment: Inhibition of Pseudomonas aeruginosa fabI activity assessed as conversion of 3-hydroxydecanoyl-ACP to trans-2-decenoyl-ACP at 10 ug/ml in presence of 2.5 M urea; outline: as §4
Pseudomonas aeruginosa [20] = experiment: Inhibition of wild type Pseudomonas aeruginosa ENR assessed as reduction of [1-14C]acetate incorporation into phospholipids
[21] = compound: C/C=C/C(=O)SCCNC(=O)CCNC(=O)[C@@H](O)C(C)(C)COP(=O)(O)OP(=O)(O)OC[C@H]1O[C@@H](n2cnc3c(N)ncnc32)[C@H](O)[C@@H]1OP(=O)(O)O; experiment: Inhibition of Pseudomonas aeruginosa PAO272 fabI in presence of 100 uM NADH; outline: as §1

C/C=C/C(=O)SCCNC(=O)CCNC(=O)[C@@H](O)C(C)(C)COP(=O)(O)OP(=O)(O)OC[C@H]1O[C@@H](n2cnc3c(N)ncnc32)[C@H](O)[C@@H]1OP(=O)(O)O
Km (Pseudomonas aeruginosa [1]): 704 µM
Vmax (Pseudomonas aeruginosa [1]): 7.9 nmol/min/mg

Oc1cc(Cl)ccc1Oc1ccc(Cl)cc1Cl [TRICLOSAN]
MIC (Pseudomonas aeruginosa [2]): 1 µg/mL (≈ 3.45 µM)
MIC (Escherichia coli [3]): 4 µg/mL (≈ 13.8 µM)
MIC (Pseudomonas aeruginosa [4]): > 2000 µg/mL
inhibition (Pseudomonas aeruginosa [5]): Active
MIC (Escherichia coli [6]): 3 µg/mL (≈ 10.4 µM)
inhibition (Pseudomonas aeruginosa [7]): 29%
MIC (Escherichia coli [8]): 0.2 µg/mL (≈ 0.691 µM)
inhibition [9]: inactive
MIC (Escherichia coli [10]): > 2000 µg/mL
MIC (Escherichia coli [11]): 4 µg/mL (≈ 13.8 µM)
MIC (Escherichia coli [12]): 3 µg/mL (≈ 10.4 µM)
MIC (Escherichia coli [13]): 0.2 µg/mL (≈ 0.691 µM)
inhibition (Pseudomonas aeruginosa [14]): inactive
inhibition [15]: inactive
MIC (Pseudomonas aeruginosa [16]): > 2000 µg/mL
inhibition (Pseudomonas aeruginosa [17]): 15%
MIC (Escherichia coli [18]): > 2000 µg/mL
inhibition [19]: Active
inhibition (Pseudomonas aeruginosa [20]): inactive

B1: Enoyl-[acyl-carrier-protein] reductase [NADH] FabI (Pseudomonas aeruginosa), Q9ZFE4 (protein)
chain: T1 sequence (whole entry)
Km [21]: 4.7 µM
Vmax [21]: 1.5 nmol/min/mg
